# High-throughput results as filed in PubChem BioAssay.
# Only some compounds are listed: those with a hit (about 1.8% of all), similar ones and a draw of the others.
# CHRM4 agonist – CHRM4 agonism in calcium assay | P08173 | actives 0.14% (n = 360,000) | activation, % at 3 µM | CHO-K1 hM4/Gqi5, Fluo-8 calcium fluorescence; vehicle 0%, full acetylcholine response 100%;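 active = activation above the run mean over all test wells plus 3 SD, cut at about 32% in these data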;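 also: peak over basal fluorescence ratio per well then scaled between controls; 0% = DMSO wells and 100% = acetylcholine at EC100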
# Target sequence (P08173 whole entry, looked up): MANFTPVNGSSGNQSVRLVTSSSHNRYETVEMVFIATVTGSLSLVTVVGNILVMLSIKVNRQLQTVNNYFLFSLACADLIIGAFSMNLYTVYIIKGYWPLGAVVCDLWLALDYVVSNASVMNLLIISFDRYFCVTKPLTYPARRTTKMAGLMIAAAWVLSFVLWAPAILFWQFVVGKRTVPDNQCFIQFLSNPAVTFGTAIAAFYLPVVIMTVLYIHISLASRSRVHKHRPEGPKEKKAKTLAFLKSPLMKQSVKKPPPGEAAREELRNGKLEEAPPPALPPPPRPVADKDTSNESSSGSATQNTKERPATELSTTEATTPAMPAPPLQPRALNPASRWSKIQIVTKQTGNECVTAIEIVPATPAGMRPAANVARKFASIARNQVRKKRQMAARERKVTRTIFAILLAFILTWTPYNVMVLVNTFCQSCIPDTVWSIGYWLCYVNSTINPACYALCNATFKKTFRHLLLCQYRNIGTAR
# M4 antag – antagonists of human muscarinic M4 receptor (CHRM4) | actives 0.73% (n = 360,000) | CHO-hM4 cells, ACh EC80, Fluo-8 calcium fluorescence | inhibition, % at 3 µM | P08173;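 active = inhibition above its plate's cutoff, the mean inhibition of sample wells plus 3 SD, cut at about 27% in these data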;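 also: 0% = acetylcholine EC80 with DMSO and 100% = DMSO without agonist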
# M5 antag – CHRM5 antagonism in calcium assay | inhibition, % at 3 µM | actives 0.59% (n = 360,000) | CHO-hM5 cells, Fluo-8 calcium fluorescence, ACh EC80;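 active = inhibition above a per-plate cutoff, the mean of that plate's test compounds plus 3 SD, cut at about 27% in these data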;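 also: 0% = acetylcholine EC80 with DMSO and 100% = DMSO without agonist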
# M5 PAM – potentiates acetylcholine response at human M5 receptor | P08912 | CHO-K1 hM5, Fluo-8 calcium, ACh EC20 PAM; 0% = ACh EC20, 100% = ACh EC100 | activation, % at 3 µM | actives 0.3% (n = 360,000) | AID 624038;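 active = activation above the run cutoff, the mean activation of all test compounds plus 3 SD, cut at about 18% in these data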
#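 system = human M5 receptor in CHO-K1 cells | reagent = EC20 acetylcholine as agonist stimulus | compound dosing = single-point, 3 µM nominal | incubation = Fluo-8 loading 80 min at 37 °C plus 30 min room temperature | detection = Fluo-8 calcium dye fluorescence, kinetic read | benchmarks = low control EC20 acetylcholine (0%), high control EC100 acetylcholine (100%)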
# CHRM5 agonist – agonists of human muscarinic M5 receptor (CHRM5) | P08912 | actives 0.19% (n = 360,000) | CHO-K1 hM5 cells, Fluo-8 calcium fluorescence; 0% DMSO wells, 100% maximal acetylcholine response | activation, % at 3 µM | AID 624037;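 active = activation above the run's mean over test compounds plus 3 SD, cut at about 23% in these data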;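 also: signal is peak over basal fluorescence ratio across the kinetic read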
# CHRM4 PAM – potentiates acetylcholine response at human M4 receptor; P08173; CHO-K1 hM4/Gqi5, Fluo-8 calcium fluorescence, ACh EC20; 0% = ACh EC20, 100% = maximal ACh; activation, % at 3 µM; actives 0.4% (n = 360,000);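 active = activation above its plate's cutoff, the mean activation of sample wells plus 3 SD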
# The depositor's hits bear a star.
SMILES,CHRM4 agonist,M4 antag,M5 antag,M5 PAM,CHRM5 agonist,CHRM4 PAM
O=C(NCCc1ccc(F)cc1)C1CCCO1 (centres undefined),0.6,4.8,6.8,-5.8,0.7,-1.7
O=C(O)C1CCN(C(=O)c2ccccc2C(=O)N2CCC(C(=O)O)CC2)CC1,-0.2,3.1,0.0,-0.7,-0.1,6.7
COc1ccc(CCN(Cc2cc3cccc(C)c3[nH]c2=O)C(=O)NC2CCCCC2)cc1OC,8.4,31.4*,12.6,-8.4,-0.6,-28.3
COc1ccc(S(=O)(=O)N2CCCC2)cc1NC(=O)c1ccccc1F,1.6,-1.7,2.2,1.6,-2.4,4.2
O=C(CSc1nnc(COc2cccc3cccnc23)o1)N1CCc2ccccc21,1.1,5.0,27.9*,-8.8,-2.6,13.3
CC(C)OP(=O)(OC(C)C)C(Nc1ccc(C(=O)O)cc1)c1ccccc1 (centres undefined),0.8,38.0*,0.1,-0.5,0.6,31.8*
O=C1NC2(CCOc3ccccc32)C(=O)N1CC(=O)N(Cc1ccccc1)C1CCS(=O)(=O)C1 (centres undefined),0.6,-4.2,-22.5,22.5*,-0.2,4.4
Oc1[nH]c2ccccc2c1N=Nc1ccccn1,0.7,-8.1,11.4,0.5,3.2,6.7
CC(=O)c1cccc(NC(=O)Nc2ccc3c(c2)N(C)C(=O)CS3)c1,26.5,22.1,30.1*,-15.8,8.0,-24.1
COc1ccc(-c2csc(N(CCCN(C)C)C(=O)c3ccc(Br)cc3)n2)cc1,16.0,23.4,3.9,-3.7,-5.6,47.0*
C[C@@H]1COc2cccc(N3CCSCC3)c2S(=O)(=O)N1,0.8,1.3,1.4,-1.2,1.8,13.2
CCNc1nc(NC#N)nc(SCC(=O)OCC)n1,0.1,-3.4,1.2,-4.2,-2.7,-2.3
O=C(CSc1n[nH]c(=O)n1C1CC1)Nc1cc(Cl)ccc1Oc1ccccc1,22.0,46.8*,30.4*,-20.1,3.7,-16.5
COc1cc(C2Nc3cc(Cl)c(S(N)(=O)=O)cc3S(=O)(=O)N2)cc(OC)c1OC (centres undefined),-0.1,10.2,0.7,5.7,1.8,23.9*
CC(=O)OCC1OC(n2cc(F)c(=O)[nH]c2=O)C(OC(C)=O)C1OC(C)=O (centres undefined),0.0,0.1,-4.7,6.8,1.6,-1.0
CCOC(=O)c1sc(=S)n(-c2ccccc2Cl)c1SC,-0.6,54.3*,22.8,-26.5,-7.5,-15.6
CCOCC(=O)Nc1ccc([N+](=O)[O-])cc1OC,1.0,-8.2,3.8,1.5,-2.5,11.7
COc1cc(/C=C2/SC(=S)N(c3c(C)n(C)n(-c4ccccc4)c3=O)C2=O)ccc1O,9.3,7.6,18.0,-16.2,28.9*,-5.8
O=C(COC(=O)C1CCC(=O)N1)Nc1ccc(Oc2ccccc2)cc1 (centres undefined),0.9,3.3,6.0,-3.7,-1.3,-1.2
O=C(OCC(=O)N1CCc2ccccc21)C1=COCCO1,-1.0,9.7,-9.1,5.6,1.7,29.5*
CSc1ccccc1NC(=O)CSCc1nc2sc(C)c(C)c2c(=O)[nH]1,1.1,7.6,-4.1,3.6,1.9,-2.3
COC(=O)c1ccccc1S(=O)(=O)N1CCC(C(=O)Nc2ccc(N3CCOCC3)cc2)CC1,1.7,-2.6,17.5,-1.3,-1.0,12.7
COc1cc(C(=O)NCc2cccnc2)ccc1OCC(=O)Nc1cccc(C(F)(F)F)c1,20.2,-2.4,16.4,-24.1,6.7,-8.0
CCN(C)C1CN(Cc2cn(Cc3ccc(Cl)cc3)nn2)S(=O)(=O)C1 (centres undefined),1.0,-6.7,-8.2,2.1,0.8,-1.0
Cc1cccc(NC(=O)CN2CCN(C(=O)C3CCCO3)CC2)c1C (centres undefined),1.0,-0.1,-8.7,5.7,-2.0,-2.8
COc1ccc(/C=N/N=C2/NC(=O)C(c3ccccc3)S2)c(OC)c1 (centres undefined),-0.2,1.3,-5.7,18.3*,-7.1,13.2
